# TCR-CD3 inh – blocks the human TCR-CD3 interaction; TAMRA-labeled TCR probe fluorescence, biochemical; inhibition, % at 9.4 µM; hit rate 0.37% among 360,000;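 note: recombinant mutant TCR 2C K166C tagged with TAMRA read by polarization; 0% = receptor in buffer alone and 100% = receptor with positive control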
# mABHD4 FP – ABHD4 (mouse) inhibition, primary FP screen | inhibition, % at 8.92 µM | Q8VD66 | purified mABHD4, FP-Rh probe fluorescence polarization | hit rate 0.54% among 370,000;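 active = inhibition exceeding the mean over every tested compound plus 3 SD, cut at about 30% in these data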;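 note: 0% = plate median of compound wells and 100% = S159A mutant with DMSO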
# Target sequence (Q8VD66 whole entry, looked up): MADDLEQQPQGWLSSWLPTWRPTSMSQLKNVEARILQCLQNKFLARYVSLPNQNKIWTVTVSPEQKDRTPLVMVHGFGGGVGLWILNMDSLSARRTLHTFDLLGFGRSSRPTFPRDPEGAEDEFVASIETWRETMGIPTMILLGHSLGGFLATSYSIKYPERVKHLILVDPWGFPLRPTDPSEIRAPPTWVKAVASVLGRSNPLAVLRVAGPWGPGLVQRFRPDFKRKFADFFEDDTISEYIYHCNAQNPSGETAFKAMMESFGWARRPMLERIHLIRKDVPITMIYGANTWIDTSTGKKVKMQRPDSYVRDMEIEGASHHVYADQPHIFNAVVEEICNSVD
#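 Doses – 8.92 µM, single dose · Material – wild-type mouse ABHD4 protein · Replication – single well per compound (singlicate) · Measure – percent inhibition of probe binding, normalized to plate controls · Schedule – 45 min compound pre-incubation plus 60 min probe step, 25 °C · Detection – fluorescence polarization with parallel and perpendicular emission, 525/598 nm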
# HTRA1 inhibitor – HTRA1 (human) protease inhibition | recombinant HTRA1, FP-rhodamine activity-based probe, fluorescence polarization | inhibition, % at 5.96 µM | hit rate 0.5% among 340,000 | AID 504803; in the data active = inhibition above about 36%;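 note: 0% = enzyme with DMSO and 100% = wells lacking enzyme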
# Target sequence (Q92743 whole entry, looked up): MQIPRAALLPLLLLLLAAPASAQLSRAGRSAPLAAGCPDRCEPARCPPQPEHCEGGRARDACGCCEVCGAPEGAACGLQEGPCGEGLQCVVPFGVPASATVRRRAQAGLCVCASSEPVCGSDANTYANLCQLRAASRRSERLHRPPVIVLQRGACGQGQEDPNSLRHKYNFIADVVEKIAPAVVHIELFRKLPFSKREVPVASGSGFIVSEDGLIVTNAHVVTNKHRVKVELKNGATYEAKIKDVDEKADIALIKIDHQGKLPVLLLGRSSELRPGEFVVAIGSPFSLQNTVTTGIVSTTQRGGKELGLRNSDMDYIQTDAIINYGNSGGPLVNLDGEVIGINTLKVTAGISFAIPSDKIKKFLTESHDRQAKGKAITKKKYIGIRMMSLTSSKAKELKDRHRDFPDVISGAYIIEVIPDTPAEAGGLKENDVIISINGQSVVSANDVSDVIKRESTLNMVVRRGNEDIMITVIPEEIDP
# rCAG binder – molecules binding r(CAG) RNA repeats; inhibition, % at 3 µM; r(CAG) RNA repeat, TO-PRO-1 dye displacement fluorescence; hit rate 1.3% among 370,000; AID 651821;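 active = inhibition above the plate cutoff, the mean of all test compounds on that plate plus 3 SD, cut at about 35% in these data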;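 note: 0% = DMSO alone and 100% = 100 µM mitoxantrone as full dye displacement; higher means more dye released from RNA so lower well fluorescence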
# SIAE inh – inhibitors of human sialic acid acetylesterase SIAE; hit rate 0.69% among 370,000; inhibition, % at 9.66 µM; SIAE FP-Rh probe binding, fluorescence polarization; AID 1053197; Q9HAT2;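 active = inhibition above a cutoff: mean of compounds within the control limits plus 3 SD of those, cut at about 17% in these data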;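 note: 0% = plate median of compound wells and 100% = probe without SIAE protein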
# PRMT1 FP inh – PRMT1 (human) inhibition, primary screen. hit rate 1.3% among 370,000. Q99873. recombinant PRMT1, activity-based probe fluorescence polarization. inhibition, % at 2.79 µM;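 active = inhibition above about 21% made by adding two undisclosed values, limit read from the data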
# HTRA1 inh conf – confirmation of human HTRA1 inhibitors. AID 540248. recombinant HTRA1, FP-rhodamine activity-based probe, fluorescence polarization. hit rate 66% among 1,600. shares compounds with HTRA1 inhibitor. inhibition, % at 5.96 µM;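 active = mean inhibition over three repeats above a set limit taken from the earlier primary screen, cut at about 37% in these data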;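 note: 0% = HTRA1 with DMSO and 100% = wells lacking HTRA1; inhibitors block probe binding so polarization drops and inhibition rises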
# BSA TAMRA ctr – BSA probe counter-screen for TCR-CD3 inhibitors; hit rate 10% among 1,200; shares compounds with TCR-CD3 inh; AID 652035; TAMRA-labeled BSA probe fluorescence counterscreen; inhibition, % at 9.4 µM; in the data active = inhibition above about 23%;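 note: 0% = buffer low control and 100% = reference high control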
# TCR-CD3 inh conf – TCR-CD3 interaction inhibition, confirmation | shares compounds with TCR-CD3 inh | TAMRA-labeled TCR probe fluorescence binding assay | inhibition, % at 9.4 µM | hit rate 48% among 1,200 | AID 652036
# rCAG bind conf – r(CAG) RNA repeat binding, confirmation; shares compounds with rCAG binder; TO-PRO-1 dye displacement fluorescence; inhibition, % at 3 µM; hit rate 70% among 4,300;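 active = inhibition above a per-plate cutoff, the mean inhibition of sample wells plus 3 SD, cut at about 35% in these data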;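 note: loss of TO-PRO-1 fluorescence as compound displaces dye from 1x1 AA loop RNA; 0% = DMSO only wells and 100% = 100 µM mitoxantrone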
# DNA CAG counter – counter-screen for rCAG RNA binders: DNA CAG dye complex inhibitors | hit rate 94% among 4,300 | inhibition, % at 3 µM | AID 652068 | d(CAG) DNA oligo TO-PRO-1 dye displacement, fluorescence | shares compounds with rCAG binder;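 active = inhibition above its plate's cutoff, the mean test-well inhibition plus 3 SD, cut at about 4.8% in these data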;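 note: 0% = DNA dye mix with DMSO and 100% = 100 µM mitoxantrone; hits displace the dye from DNA and so lower well fluorescence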
# PRMT1 inh conf – PRMT1 (human) inhibition, FP confirmation | shares compounds with PRMT1 FP inh | recombinant His-PRMT1, activity-based probe fluorescence polarization | inhibition, % at 2.79 µM | hit rate 42% among 3,300;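 active = mean inhibition across replicates above the hit cutoff derived for the earlier primary screen, cut at about 22% in these data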
# The depositor's hits bear a star; / = no result given. The list is not random: actives were taken first. Their share in the collection is about 3.5%. Cut-off read from the data, not from the text of the source, unless noted: active = inhibition above about 19%; inactive = the rest.
SMILES,TCR-CD3 inh,mABHD4 FP,HTRA1 inhibitor,rCAG binder,SIAE inh,PRMT1 FP inh,HTRA1 inh conf,rCAG bind conf,DNA CAG counter,PRMT1 inh conf,others
Cc1ccc(-c2nc(C3CCCN(S(=O)(=O)c4cccs4)C3)no2)cc1 (stereo not drawn),/,-2.3,/,3.1,1.8,-0.6,/,/,/,/,
Cc1cccc(NC(=O)COC(=O)CCc2c[nH]c3ccccc23)c1C,-4.3,-2.1,4.8,-3.5,2.3,2.4,/,/,/,/,
CC(=O)N1CCN(c2ccc(NC(=O)c3cccc(C)c3)cc2)CC1,1.8,-2.9,5.2,3.0,0.6,0.8,/,/,/,/,
CC(C)=CCCC1(C)C=Cc2c(c(C)cc3c2[nH]c2cc(O)ccc23)O1 (stereo not drawn),12.1,2.0,45.7*,51.0*,14.5,-2.0,31.5,29.7,15.2*,/,
O=C(NCc1ccc(C(=O)NC2CCCC2)cc1)c1cccc(Br)c1,/,-6.8,/,1.6,-6.5,-0.6,/,/,/,/,
O=C(NNc1ccc(C(F)(F)F)cc1[N+](=O)[O-])c1ccc(NS(=O)(=O)c2ccc(F)cc2)cc1,4.6,11.9,37.8*,71.0*,13.0,12.3,36.1,60.9*,22.1*,/,
CC(=O)c1cccc(NC(=O)c2onc(C)c2Cl)c1,4.5,0.3,6.7,1.6,-4.8,-2.1,/,/,/,/,
O=C(NNC(=O)c1cc2cc(Br)ccc2oc1=O)c1ccc(O)cc1O,46.4*,26.8,58.3*,54.6*,-8.0,3.0,83.2*,21.0,5.3*,/,BSA TAMRA ctr=-15.1;TCR-CD3 inh conf=35.2*
COCCNC(=O)C[C@H]1CC[C@H]2[C@@H](COc3ccc(NS(=O)(=O)c4ccc(Cl)cc4)cc3C(=O)N2C)O1,/,8.1,/,0.5,-2.3,-0.3,/,/,/,/,
O=C(N/N=C/c1ccc([N+](=O)[O-])o1)c1sc2ccccc2c1Cl,6.6,27.3,52.1*,35.9*,-0.8,15.3,55.3*,38.5*,17.9*,/,
CCn1c2ccccc2c2c3ncc4cccn4c3ccc21,1.1,9.2,46.9*,39.3*,-28.1,7.4,-17.1,55.5*,25.1*,/,
Cc1ccc2c(c1)C(CS(=O)(=O)NCc1ccccc1)NC2 (stereo not drawn),/,0.6,/,9.0,-1.5,4.8,/,/,/,/,
O=C1CC(=Nc2ccc([N+](=O)[O-])cc2)NN1c1c(Cl)cc(Cl)cc1Cl,-3.8,65.5*,49.3*,48.5*,9.8,34.9*,34.9,48.7*,32.2*,13.7,
Nc1cc2[nH]c(=O)c3ccccc3c2cc1Br,5.2,-3.8,-0.4,5.4,4.8,1.8,/,/,/,/,
CNc1ccc(Br)cc(C(=O)/C=C/c2ccc(OC)cc2)c1=O,-1.5,41.0*,44.9*,41.8*,5.0,44.0*,31.5,39.6*,15.2*,39.1*,
CCOC(=O)c1c(-c2ccccc2)oc2cc(CN(C)C)c(O)c(CN(C)C)c12,-0.7,13.8,43.6*,-27.6,3.0,26.5*,50.8*,/,/,3.5,
Cc1ccc(S(=O)c2ccc([N+](=O)[O-])c3nonc23)cc1 (stereo not drawn),-3.2,44.3*,43.1*,63.4*,-12.2,57.8*,72.7*,/,/,106.2*,
Cc1cc(=O)[nH]c2cc(O)ccc12,2.4,0.9,2.0,-3.7,0.8,-2.5,/,/,/,/,
COc1ccc(C2c3[nH]c4ccccc4c3C[C@H]3C(=O)N(c4ccccc4C(=O)N4CCC[C@@H]4C(=O)O)C(=O)N23)cc1 (stereo partly drawn),-16.9,1.9,5.2,31.6,3.2,5.1,/,/,/,/,
Cc1cc2nc3c(=O)n(C4CCCCC4)c(=O)[nH]c3nc2cc1N,-2.9,25.1,58.0*,-74.4,12.1,94.0*,27.6,/,/,118.1*,
CCCN1C(=O)/C(=C/c2ccc(OCc3ccc(C(=O)O)cc3)c(OC)c2)NC1=S,-5.8,7.0,/,5.2,3.1,-5.1,/,/,/,/,
O=c1[nH]c2ccc(Cl)cc2c(-c2ccccc2)c1SC(=S)N1CCOCC1,7.2,5.7,42.5*,3.4,-9.5,26.6*,-26.3,/,/,15.6,
COc1ccc(N(C)S(=O)(=O)c2ccc(Cl)c(C(=O)NNC(=O)c3ccccc3O)c2)cc1,26.1*,1.1,42.3*,40.0*,12.5,-3.0,32.4,30.1,10.4*,/,BSA TAMRA ctr=2.7;TCR-CD3 inh conf=18.4
CCOc1cccc(/C=N/NC(=S)Nc2ccccc2[N+](=O)[O-])c1O,31.2*,26.6,54.1*,35.1*,7.3,0.1,51.1*,35.3*,14.8*,/,BSA TAMRA ctr=-4.5;TCR-CD3 inh conf=14.8
CCCOc1ccc(C(=O)Nc2nc(C)c(Cc3ccc4c(c3)OCO4)s2)cc1,-2.9,-3.7,-17.8,0.9,1.1,1.8,/,/,/,/,
SMILES,TCR-CD3 inh,mABHD4 FP,HTRA1 inhibitor,rCAG binder,SIAE inh,PRMT1 FP inh,HTRA1 inh conf,rCAG bind conf,DNA CAG counter,PRMT1 inh conf,others
COc1ccc(-c2oc3c(OC)c(OC)c(OC)c(O)c3c(=O)c2OC)cc1OC,11.0,1.4,17.9,1.6,6.7,0.7,/,/,/,/,
COc1cc(/C=N/NC(=O)NC23CC4CC(CC(C4)C2)C3)ccc1O,-2.4,6.3,-2.5,0.7,0.8,-3.5,/,/,/,/,
O=C(O)c1cc(N2N=C(C(F)(F)F)/C(=C/C=C/c3ccco3)C2=O)ccc1Cl,25.9*,57.6*,41.2*,88.8*,4.9,70.0*,13.8,93.2*,76.3*,54.4*,BSA TAMRA ctr=13.2;TCR-CD3 inh conf=33.8*
O=c1cc(-c2ccc(O)c(-c3c(O)cc(O)c4c(=O)cc(-c5ccc(O)cc5)oc34)c2)oc2cc(O)cc(O)c12,7.9,-76.2,40.3*,92.3*,-29.7,1.4,75.5*,78.7*,52.8*,/,
CN(C)c1cccc(-c2cnc(N3CCC(C(N)=O)CC3)nc2)c1,/,6.4,/,/,5.8,4.3,/,/,/,/,
COc1ccccc1NC(=O)Nc1nc(CC(=O)NC2CCCC2)cs1,2.2,-2.4,-12.3,0.1,-2.2,-0.6,/,/,/,/,
CC1(C)CCN2CCC(C)(C)c3c(O)ccc1c32,10.7,20.8,65.6*,-14.6,-16.7,54.0*,27.0,/,/,14.2,
Cc1c(N=C2C=C(Br)C(=O)C(Br)=C2)c(=O)n(-c2ccccc2)n1C,45.9*,69.0*,57.3*,-19.8,12.8,61.5*,24.0,/,/,49.2*,BSA TAMRA ctr=-2.8;TCR-CD3 inh conf=3.5
O=c1ccc2ccc(O)cc2o1,-1.8,3.3,2.5,-0.8,3.5,1.7,/,/,/,/,
O=C1CSC(=S)N1N=Cc1c(O)ccc2ccccc12,17.2,44.8*,37.1*,23.5,7.4,35.0*,41.2*,/,/,33.4*,

# Screening results (PubChem)
